Measurements: ChEMBL document CHEMBL4699485, “Discovery and Development of SPR519 as a Potent, Selective, and Orally Bioavailable Inhibitor of PI3Kα and mTOR Kinases for the Treatment of Solid Tumors” (J Med Chem, 2020)
Active and inactive are the calls of the source. The rule behind the calls is not given here.

Assays:
[1] = target: PI3-kinase p110-alpha/p85-alpha (Homo sapiens, UniProt P42336); experiment: Inhibition of recombinant human full-length N-terminal His-tagged p110 alpha/p85 alpha expressed in baculovirus expression system using PIP2 as substrate preincubated for 15 mins followed by substrate addition and measured after 60 mins by ADP HiLyte 647 tracer bound ADP2 antibody-Tb conjugate based HTRF assay
In short: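 PI3Kα at 150 ng/mL (diluted stock) in 50 mM HEPES pH 7.4, 3 mM MgCl2, 2 mM DTT, 0.05% CHAPS, 50 mM NaCl, 1 mM EGTA. Compound tested over 10–0.001 µM. Final reaction held 50 µM PIP2 and 1 µM ATP. Detection mix added for 1 h, then 665/615 nm ratio read. % inhibition versus concentration fitted by four-parameter nonlinear regression to give IC50.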

A2780 = experiment: Antiproliferative activity against human A2780 cells after 48 hrs by MTT assay; assay type: functional, cell-based; conditions: A2780, 48 h
In short: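 A2780 cells grown in DMEM with 10% FBS, L-glutamine and antibiotics, seeded at 10000 cells/well and allowed to adhere overnight. Treated 48 h across 20 µM–0.001 µM. MTT (5 mg/mL in PBS) added for 4 h, formazan dissolved in DMSO, absorbance read at 550 nm. % inhibition fit to a four-parameter log inhibitor vs response curve.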

[2] = target: Serine/threonine-protein kinase mTOR (Homo sapiens, UniProt P42345); experiment: Inhibition of recombinant human GST-tagged mTOR catalytic domain (1360 to 2549 residues) expressed in baculovirus expression system using GFP-4E-BP1 as substrate preincubated for 15 mins followed by substrate addition and measured after 60 mins by TR-FRET assay
In short: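 Recombinant mTOR (FRAP1) was preincubated 15 min with serially diluted compound (10 µM–0.0005 µM, DMSO) in kinase buffer, 10 µL reaction. GFP-4E-BP1 (400 nM final) and ATP (8 µM final) were added and the reaction ran 1 h at RT. Quench buffer with Tb-anti-p4E-BP1 (pThr46) was added for 1 h at RT. TR-FRET 520/486 nm ratio was fitted by four-parameter sigmoidal regression.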

PC-3 = experiment: Antiproliferative activity against human PC-3 cells after 48 hrs by MTT assay; assay type: functional, cell-based; conditions: PC-3, 48 h
In short: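 PC3 cells grown in RPMI 1640 with 10% FBS and 1% penicillin/streptomycin at 37 °C, 5% CO2, seeded at 10000 cells/well. Treated 48 h across 20 µM–0.001 µM. MTT (5 mg/mL in PBS) added for 4 h, then DMSO solubilization and absorbance at 550 nm. Four-parameter nonlinear fit of % inhibition.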

SK-OV-3 = experiment: Antiproliferative activity against human SK-OV-3 cells after 48 hrs by MTT assay; assay type: functional, cell-based; conditions: SK-OV-3, 48 h
In short: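 SK-OV-3 cells grown in McCoy's 5a with 10% FBS, 100 U/mL penicillin and 100 µg/mL streptomycin at 37 °C, 5% CO2, seeded at 10000 cells/well. Treated 48 h across 20 µM–0.001 µM. MTT (5 mg/mL in PBS) added for 4 h, DMSO solubilization, absorbance read at 550 nm. Four-parameter curve fit of % inhibition.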

[3] = Metabolic stability in dog liver microsomes assessed as parent compound remaining at 10 uM remaining after 120 mins in presence of NADPH by HPLC analysis; assay type: ADME, Canis lupus familiaris, Microsome; conditions: read-out: Stabilty
In short: (§1)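 Compound at 10 µM was incubated with 0.5 mg/mL liver microsomes and 1 mM NADPH (final). Samples were taken at 0, 15, 30, 60 and 120 min and stopped with acetonitrile, then centrifuged and the supernatant analysed by HPLC. Percent parent remaining was set relative to the 0 min peak area (100%).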

[4] = Metabolic stability in mouse liver microsomes assessed as parent compound remaining at 10 uM remaining after 120 mins in presence of NADPH by HPLC analysis; assay type: ADME, Microsome; conditions: read-out: Stabilty; in short: as §1
[5] = Metabolic stability in human liver microsomes assessed as parent compound remaining at 10 uM remaining after 120 mins in presence of NADPH by HPLC analysis; assay type: ADME, Microsome; conditions: read-out: Stabilty; in short: as §1
[6] = AUC in Swiss mouse at 3 mg/kg, po via gavage by LC-MS/MS analysis; assay type: ADME, organism-based; design: dose 3 mg/kg; conditions: in vivo
In short: (§2)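 Female Swiss mice (n=3/group), fasted overnight, given single oral gavage dose in 0.5% CMC/0.5% Tween 80 (10 mL/kg) at 1, 3 or 10 mg/kg. Serial blood sampling at 0.16–8 h into heparinized tubes. Plasma extracted with acetonitrile containing verapamil internal standard and quantified by LC-MS/MS. Cmax, Tmax, AUC and t1/2 derived from the concentration–time profile.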

[7] = Cmax in Swiss mouse at 3 mg/kg, po via gavage by LC-MS/MS analysis; assay type: ADME, organism-based; design: route oral, dose 3 mg/kg; conditions: in vivo; in short: as §2
[8] = Tmax in Swiss mouse at 3 mg/kg, po via gavage by LC-MS/MS analysis; assay type: ADME, organism-based; conditions: in vivo
In short: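 Female Swiss mice (n=3/group) were fasted overnight, then gavaged with compound in 0.5% CMC/0.5% Tween 80 at 10 mL/kg. Serial blood samples at 0.16, 0.5, 1, 2, 4, 6 and 8 h were taken into heparinized tubes and spun to plasma. Plasma was extracted with acetonitrile containing verapamil (400 ng/mL) and quantified by LC-MS/MS against plasma calibration curves. Tmax was derived from the concentration–time profile.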

[9] = Elimination half life in Swiss mouse at 3 mg/kg, po via gavage by LC-MS/MS analysis; assay type: ADME, organism-based; conditions: in vivo, read-out: beta t1/2 (converted); in short: as §2
Homo sapiens = species on record: Homo sapiens; experiment: Channel blockade of human ERG G601S mutant expressed in mammalian expression system assessed as effect on surface expression of channel at 1 to 30 uM by HERG-Lite assay; conditions: dose microM 1-30
In short: (§3)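 HERG-lite assay scoring both channel blocking and trafficking inhibition, with test compound at 1, 10 and 30 µM. Geldanamycin (1 µM) served as the trafficking-inhibition reference and astemizole as the standard hERG binder.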

[10] = target: T1, Voltage-gated inwardly rectifying potassium channel KCNH2 (Homo sapiens, UniProt Q12809); experiment: Inhibition of human ERG channel trafficking expressed in mammalian expression system at 1 to 30 uM by HERG-Lite assay; conditions: dose 1-30 µM; in short: as §3
[11] = target: T1, Voltage-gated inwardly rectifying potassium channel KCNH2; experiment: Inhibition of human ERG by patch-clamp assay
Cytochrome P450 3A4 = Cytochrome P450 3A4 (Homo sapiens, UniProt P08684); experiment: Inhibition of CYP3A4 in human liver microsomes using isoform-specific probe substrates preincubated for 5 mins followed by NADPH addition by LC-MS/MS analysis; assay type: ADME
In short: (§4)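 Human liver microsomes premixed with buffer and a CYP-specific FDA-recommended probe substrate, then spiked with inhibitor, in duplicate. After 5 min preincubation at 37 °C, reaction started with NADPH and run at 37 °C for a set time, then quenched. Metabolite formation quantified by HPLC/LC-MS/MS to derive the concentration giving 50% inhibition.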

Cytochrome P450 2C19 = Cytochrome P450 2C19 (Homo sapiens, UniProt P33261); experiment: Inhibition of CYP2C19 in human liver microsomes using isoform-specific probe substrates preincubated for 5 mins followed by NADPH addition by LC-MS/MS analysis; assay type: ADME; in short: as §4
Cytochrome P450 2D6 = Cytochrome P450 2D6 (Homo sapiens, UniProt P10635); experiment: Inhibition of CYP2D6 in human liver microsomes using isoform-specific probe substrates preincubated for 5 mins followed by NADPH addition by LC-MS/MS analysis; assay type: ADME; in short: as §4
[12] = Drug uptake in Swiss mouse plasma at 10 mg/kg, po via gavage by LC-MS/MS analysis; assay type: ADME, organism-based; conditions: in vivo; in short: as §2

T1 sequence (Q12809 whole entry): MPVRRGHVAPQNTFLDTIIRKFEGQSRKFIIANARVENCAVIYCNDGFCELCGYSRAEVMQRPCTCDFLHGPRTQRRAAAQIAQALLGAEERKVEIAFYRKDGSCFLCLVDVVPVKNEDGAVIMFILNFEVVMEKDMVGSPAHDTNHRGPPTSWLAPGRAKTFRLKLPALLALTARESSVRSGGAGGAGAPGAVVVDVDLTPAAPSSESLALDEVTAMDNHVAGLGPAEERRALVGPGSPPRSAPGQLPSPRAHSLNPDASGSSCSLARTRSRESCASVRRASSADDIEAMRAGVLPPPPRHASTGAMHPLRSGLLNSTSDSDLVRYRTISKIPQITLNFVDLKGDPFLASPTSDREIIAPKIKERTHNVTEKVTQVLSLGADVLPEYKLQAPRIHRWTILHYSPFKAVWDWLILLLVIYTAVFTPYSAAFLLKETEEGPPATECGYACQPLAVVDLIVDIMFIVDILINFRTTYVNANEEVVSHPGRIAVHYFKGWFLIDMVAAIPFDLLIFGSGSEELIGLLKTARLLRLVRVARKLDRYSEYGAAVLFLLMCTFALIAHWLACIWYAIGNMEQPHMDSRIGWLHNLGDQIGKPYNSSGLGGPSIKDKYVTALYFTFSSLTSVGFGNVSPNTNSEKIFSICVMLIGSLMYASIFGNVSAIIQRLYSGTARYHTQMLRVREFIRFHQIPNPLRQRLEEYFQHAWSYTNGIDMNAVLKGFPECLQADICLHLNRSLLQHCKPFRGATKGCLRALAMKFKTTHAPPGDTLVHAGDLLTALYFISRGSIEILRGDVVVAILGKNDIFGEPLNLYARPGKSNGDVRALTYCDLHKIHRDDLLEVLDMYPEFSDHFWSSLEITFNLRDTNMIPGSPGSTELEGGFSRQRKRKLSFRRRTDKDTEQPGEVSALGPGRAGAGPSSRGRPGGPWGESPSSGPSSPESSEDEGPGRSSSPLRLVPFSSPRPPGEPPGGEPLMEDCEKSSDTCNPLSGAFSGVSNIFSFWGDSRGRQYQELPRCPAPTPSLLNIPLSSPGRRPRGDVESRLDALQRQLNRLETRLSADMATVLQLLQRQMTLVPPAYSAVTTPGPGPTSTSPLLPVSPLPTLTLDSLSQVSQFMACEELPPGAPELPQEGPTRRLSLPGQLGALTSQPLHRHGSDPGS
PI3-kinase p110-alpha/p85-alpha, sequence (P27986 whole entry): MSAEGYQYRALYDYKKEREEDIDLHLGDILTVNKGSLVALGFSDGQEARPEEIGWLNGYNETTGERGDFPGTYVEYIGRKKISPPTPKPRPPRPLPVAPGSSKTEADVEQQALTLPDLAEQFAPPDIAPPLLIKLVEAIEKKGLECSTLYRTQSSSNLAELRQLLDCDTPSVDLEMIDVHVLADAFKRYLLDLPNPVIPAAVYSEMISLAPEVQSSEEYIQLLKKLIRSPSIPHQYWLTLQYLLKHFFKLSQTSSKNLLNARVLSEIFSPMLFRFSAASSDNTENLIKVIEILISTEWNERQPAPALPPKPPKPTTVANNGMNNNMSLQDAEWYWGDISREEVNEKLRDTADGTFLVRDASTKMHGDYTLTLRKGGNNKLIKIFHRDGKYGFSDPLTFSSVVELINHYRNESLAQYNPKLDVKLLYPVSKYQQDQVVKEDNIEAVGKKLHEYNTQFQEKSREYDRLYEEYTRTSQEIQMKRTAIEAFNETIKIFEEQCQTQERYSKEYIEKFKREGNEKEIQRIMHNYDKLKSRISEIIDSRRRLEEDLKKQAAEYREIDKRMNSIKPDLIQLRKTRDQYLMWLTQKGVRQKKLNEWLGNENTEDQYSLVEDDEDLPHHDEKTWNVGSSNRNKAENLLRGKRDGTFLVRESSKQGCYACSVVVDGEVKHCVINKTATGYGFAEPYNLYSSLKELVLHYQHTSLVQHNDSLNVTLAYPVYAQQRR
PI3-kinase p110-alpha/p85-alpha, sequence (P42336 whole entry): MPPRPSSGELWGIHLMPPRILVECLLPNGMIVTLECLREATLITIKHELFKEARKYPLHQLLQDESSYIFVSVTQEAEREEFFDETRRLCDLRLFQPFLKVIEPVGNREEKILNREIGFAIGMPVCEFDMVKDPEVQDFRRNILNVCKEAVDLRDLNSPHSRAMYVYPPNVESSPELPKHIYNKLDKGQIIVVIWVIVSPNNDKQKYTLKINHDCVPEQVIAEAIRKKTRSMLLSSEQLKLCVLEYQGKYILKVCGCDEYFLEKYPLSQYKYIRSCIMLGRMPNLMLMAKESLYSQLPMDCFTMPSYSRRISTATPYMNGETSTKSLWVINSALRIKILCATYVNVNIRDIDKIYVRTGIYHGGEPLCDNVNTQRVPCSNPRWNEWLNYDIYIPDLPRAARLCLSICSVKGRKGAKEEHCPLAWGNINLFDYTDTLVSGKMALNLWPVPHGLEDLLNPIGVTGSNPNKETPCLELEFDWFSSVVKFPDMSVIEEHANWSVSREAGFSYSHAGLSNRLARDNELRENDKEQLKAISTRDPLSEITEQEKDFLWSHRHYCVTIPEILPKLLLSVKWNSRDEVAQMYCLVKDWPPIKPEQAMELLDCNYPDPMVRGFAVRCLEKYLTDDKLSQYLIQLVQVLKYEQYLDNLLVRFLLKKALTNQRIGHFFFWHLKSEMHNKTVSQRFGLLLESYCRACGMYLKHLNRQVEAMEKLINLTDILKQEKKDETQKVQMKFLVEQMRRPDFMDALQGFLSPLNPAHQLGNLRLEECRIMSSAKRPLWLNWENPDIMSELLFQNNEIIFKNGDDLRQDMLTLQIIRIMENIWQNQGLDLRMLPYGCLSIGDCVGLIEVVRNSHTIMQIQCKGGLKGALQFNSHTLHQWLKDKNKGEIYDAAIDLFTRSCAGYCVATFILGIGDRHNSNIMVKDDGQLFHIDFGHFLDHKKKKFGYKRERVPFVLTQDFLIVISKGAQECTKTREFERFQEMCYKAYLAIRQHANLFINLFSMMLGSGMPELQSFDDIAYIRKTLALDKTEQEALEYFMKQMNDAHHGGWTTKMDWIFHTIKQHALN
Cytochrome P450 2D6, sequence (P10635 whole entry, canonical isoform): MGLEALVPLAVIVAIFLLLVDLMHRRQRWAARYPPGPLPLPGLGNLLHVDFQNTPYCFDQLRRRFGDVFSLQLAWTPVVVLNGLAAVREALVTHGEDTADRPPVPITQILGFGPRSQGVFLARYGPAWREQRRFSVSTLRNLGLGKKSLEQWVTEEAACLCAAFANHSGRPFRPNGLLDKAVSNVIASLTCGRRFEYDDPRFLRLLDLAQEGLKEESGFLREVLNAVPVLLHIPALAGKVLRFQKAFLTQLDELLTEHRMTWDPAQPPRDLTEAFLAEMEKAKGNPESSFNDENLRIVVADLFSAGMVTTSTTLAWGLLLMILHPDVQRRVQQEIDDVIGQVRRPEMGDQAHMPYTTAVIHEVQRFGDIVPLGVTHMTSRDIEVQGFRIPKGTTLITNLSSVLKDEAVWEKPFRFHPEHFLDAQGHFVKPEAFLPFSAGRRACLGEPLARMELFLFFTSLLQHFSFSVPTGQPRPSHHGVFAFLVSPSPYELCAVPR
Cytochrome P450 3A4, sequence (P08684 whole entry, canonical isoform): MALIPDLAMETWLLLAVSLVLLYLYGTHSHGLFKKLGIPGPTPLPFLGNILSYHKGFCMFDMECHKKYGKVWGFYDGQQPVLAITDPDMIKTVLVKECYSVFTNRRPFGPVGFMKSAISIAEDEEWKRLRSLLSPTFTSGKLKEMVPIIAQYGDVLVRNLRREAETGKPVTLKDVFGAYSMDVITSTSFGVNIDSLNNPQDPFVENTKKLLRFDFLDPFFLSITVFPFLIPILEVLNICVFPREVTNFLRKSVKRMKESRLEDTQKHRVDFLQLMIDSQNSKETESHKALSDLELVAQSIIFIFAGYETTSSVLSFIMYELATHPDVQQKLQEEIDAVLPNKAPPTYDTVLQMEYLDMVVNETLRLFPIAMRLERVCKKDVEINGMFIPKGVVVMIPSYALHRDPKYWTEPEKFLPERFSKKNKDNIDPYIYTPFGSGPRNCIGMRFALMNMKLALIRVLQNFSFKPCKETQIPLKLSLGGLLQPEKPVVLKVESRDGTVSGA
Cytochrome P450 2C19, sequence (P33261 whole entry, canonical isoform): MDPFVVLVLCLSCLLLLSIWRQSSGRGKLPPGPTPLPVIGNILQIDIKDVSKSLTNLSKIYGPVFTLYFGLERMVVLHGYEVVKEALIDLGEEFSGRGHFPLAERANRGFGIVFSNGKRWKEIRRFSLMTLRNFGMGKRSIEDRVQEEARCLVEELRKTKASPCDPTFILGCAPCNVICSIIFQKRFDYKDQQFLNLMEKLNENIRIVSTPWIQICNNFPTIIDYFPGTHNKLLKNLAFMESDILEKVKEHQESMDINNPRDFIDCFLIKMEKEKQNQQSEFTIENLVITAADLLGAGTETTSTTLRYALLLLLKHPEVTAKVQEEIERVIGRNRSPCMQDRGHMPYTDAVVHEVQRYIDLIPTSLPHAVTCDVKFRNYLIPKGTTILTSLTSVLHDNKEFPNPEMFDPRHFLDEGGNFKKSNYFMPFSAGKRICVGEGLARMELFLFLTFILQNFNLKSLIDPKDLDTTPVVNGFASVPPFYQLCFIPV

| Compound | IC50 [1] [nM] | IC50 (A2780) [nM] | IC50 [2] [nM] | EC50 (PC-3) [nM] | EC50 (SK-OV-3) [nM] | other results |
| --- | --- | --- | --- | --- | --- | --- |
| CN(C)C(=O)c1ccc(Oc2nc(-c3cccc4[nH]ccc34)nc(N3CCOCC3)n2)cc1 | 560 | 900 |  |  |  |  |
| Cc1nc(N)sc1-c1nc(Oc2ccc(C(=O)N(C)C)cc2)nc(N2CCOCC2)n1 | 140 | 1100 |  |  |  |  |
| CN(C)C(=O)c1ccc(Oc2nc(-c3ccc(N)nc3)nc(N3CCOCC3)n2)cc1 | 210 | 200 | 200 | 280 | 210 | remaining at 2 h, 10 µM [3]: 93%; remaining at 2 h, 10 µM [4]: 102%; remaining at 2 h, 10 µM [5]: 93%; AUC [6]: 10.9 µM·h; Cmax [7]: 2010 nM; Tmax [8]: 1.4 h; half-life [9]: 2.7 h; Activity (Homo sapiens): Active; inhibition (INH) [10]: Not Active; IC50 [11]: > 1000 nM; IC50 (Cytochrome P450 3A4): > 10000 nM; IC50 (Cytochrome P450 2C19): > 10000 nM; IC50 (Cytochrome P450 2D6): > 10000 nM |
| CN(C)C(=O)c1ccc(Oc2nc(-c3cccc4[nH]nnc34)nc(N3CCOCC3)n2)cc1 | > 10000 | > 10000 |  |  |  |  |
| CN(C)C(=O)c1ccc(Oc2nc(-c3cccc(O)c3)nc(N3CCOCC3)n2)cc1 | 10 | 90 |  |  |  | Drug uptake [12]: Not Active |
| Cc1nc(N)ccc1-c1nc(Oc2ccc(C(=O)N(C)C)cc2)nc(N2CCOCC2)n1 | 3400 | > 10000 |  |  |  |  |
| CN(C)C(=O)c1ccc(Oc2nc(-c3cccc4[nH]ncc34)nc(N3CCOCC3)n2)cc1 |  | 520 | 1350 | 1970 | 520 | remaining at 2 h, 10 µM [3]: 83%; remaining at 2 h, 10 µM [4]: 45%; remaining at 2 h, 10 µM [5]: 100%; AUC [6]: 5.25 µM·h |
| CN(C)C(=O)c1ccc(Oc2nc(-c3cnc(N)[nH]3)nc(N3CCOCC3)n2)cc1 | 900 | 2360 |  |  |  |  |
| CN(C)C(=O)c1ccc(Oc2nc(-c3cnc(N)nc3)nc(N3CCOCC3)n2)cc1 | 270 | 560 | 960 | 800 | 220 |  |
| Cc1cc(N)ncc1-c1nc(Oc2ccc(C(=O)N(C)C)cc2)nc(N2CCOCC2)n1 | > 10000 | > 10000 |  |  |  |  |
| Cc1cc(-c2nc(Oc3ccc(C(=O)N(C)C)cc3)nc(N3CCOCC3)n2)cnc1N | 460 | 1500 |  |  |  |  |
| CN(C)C(=O)c1ccc(Oc2nc(-c3ccnc4[nH]ccc34)nc(N3CCOCC3)n2)cc1 | 80 | 370 | 220 | 300 | 370 | remaining at 2 h, 10 µM [3]: 77%; remaining at 2 h, 10 µM [4]: 68%; remaining at 2 h, 10 µM [5]: 92%; AUC [6]: 16.8 µM·h; Cmax [7]: 3080 nM; Tmax [8]: 1 h; half-life [9]: 2.8 h; Activity (Homo sapiens): Active; inhibition (INH) [10]: Not Active; IC50 [11]: > 10000 nM; IC50 (Cytochrome P450 3A4): > 10000 nM; IC50 (Cytochrome P450 2C19): > 10000 nM; IC50 (Cytochrome P450 2D6): > 10000 nM |
